This passage reports IC50 results from ChEMBL document CHEMBL1132156, “Synthesis and structure-activity relationships of potential anticancer agents: alkylcarbamates of 3-(9-acridinylamino)-5-hydroxymethylaniline” (J Med Chem, 1999).

This test deals with HL-60. As to the kind of experiment: In vitro inhibition of human leukemic HL-60 cell growth in culture. It counts as functional, cell-based. The method, boiled down: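 HL-60 cells were seeded at 5×10^4 cells/mL in RPMI 1640 with 10% heat-inactivated FBS, penicillin and streptomycin, at 37 °C in 5% CO2. Cells were exposed for 72 h to six or seven drug concentrations, run in duplicate. Viability was read by XTT-tetrazolium microculture absorbance, and IC50 was derived from median-effect plot analysis.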

Each structure is given as a SMILES string.

What is called IC50 is the midpoint of a concentration-inhibition curve. The low end stands for greater potency, the high end for weaker potency. `CCOC(=O)Nc1cc(CO)cc(Nc2c3ccccc3nc3c(OC)cccc23)c1` registered an IC50 of 10 nM. The molecule `O=C(Nc1cc(CO)cc(Nc2c3ccccc3nc3ccccc23)c1)OCc1ccccc1` registered an IC50 of 29 nM. Against the preceding molecule, the IC50 is about 2.9-fold higher. As for `CCOC(=O)Nc1cc(CO)cc(Nc2c3cccc(OC)c3nc3c(C(=O)NCCN(C)C)cccc23)c1`, the IC50 is 9.7 nM. This IC50 lies about 3-fold lower than the previous one. As for `CCOC(=O)Nc1cc(CO)cc(Nc2c3ccccc3nc3c(F)cccc23)c1`, the IC50 was determined as 31 nM. As to `CCOC(=O)Nc1cc(CO)cc(Nc2c3cccc(C)c3nc3c(C(=O)NC)cccc23)c1`, 11 nM corresponded to half-maximal inhibition (IC50).

In the case of `Nc1cc(CO)cc(Nc2c3ccccc3nc3c(Cl)cccc23)c1`, the IC50 was 370 nM. For the molecule `Cc1cccc2c(Nc3cc(N)cc(CO)c3)c3cccc(C(=O)NCCN(C)C)c3nc12`, the IC50 stood at 7.4 nM.

For `O=C(Nc1cc(CO)cc(Nc2c3ccccc3nc3ccccc23)c1)Oc1ccccc1`, the IC50 amounted to 161 nM. Compared with the last molecule, the IC50 is about 22-fold higher. For `CCOC(=O)Nc1cc(CO)cc(Nc2c3ccccc3nc3c(Br)cccc23)c1` the value was 130 nM; for `Cc1cccc2c(Nc3cc(N)cc(CO)c3)c3ccccc3nc12`, 7.6 nM; for `CCOC(=O)Nc1cc(CO)cc(Nc2c3ccccc3nc3c(Cl)cccc23)c1`, 67 nM. Consider `Nc1cc(CO)cc(Nc2c3ccccc3nc3c(Br)cccc23)c1`, for which the IC50 came to 1500 nM.

For `Nc1cc(CO)cc(Nc2c3ccccc3nc3c(F)cccc23)c1`, the half-maximal inhibitory concentration (IC50) is 150 nM. This IC50 lies about 10-fold lower than the previous one.

`CNC(=O)c1cccc2c(Nc3cc(N)cc(CO)c3)c3cccc(OC)c3nc12` showed an IC50 of 120 nM.

The molecule `COc1cccc2c(Nc3cc(N)cc(CO)c3)c3cccc(C(=O)NCCN(C)C)c3nc12` returned an IC50 of 38 nM.
